Where two headings read alike, the source gives them in different places.
Key:
[1] = cited from earlier work; for NOAEL daily AUC threshold for cardiotoxicity: established preclinically in rats and dogs
T-cell proliferation = details: preclinical; cited from earlier work
[2] = tested on: 4T1-luciferase–positive preclinical tumor models of triple-negative breast cancer; details: in vitro and in vivo; cited from earlier work
[3] = Plasma pharmacokinetics of LY3200882; assay type: in vivo, human
Summary of the method: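 Oral test compound twice daily on 2w/2w or 3w/1w schedules, 5–50 mg. Plasma measured by validated LC-MS/MS. Cmax, tmax, AUC, CL/F and V/F estimated noncompartmentally. Dose proportionality tested by a power model on log-transformed Cmax and AUC with dose as fixed effect. Steady state and accumulation inferred from t1/2.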

[4] = tested on: patients with advanced cancer; assay: Safety and tolerability: treatment-emergent adverse events; assay type: in vivo, human
Summary of the method: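 Patients aged 18 or over with ECOG 0–1 got oral test compound twice daily, 2w/2w or 3w/1w per 28-day cycle, in a 3+3 escalation. Each dose level had at least 3 DLT-evaluable patients. AEs graded by CTCAE v4.03, and investigators judged relation to treatment. AE frequency and percentage given per arm for all patients dosed.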

[5] = tested on: patients with advanced or metastatic cancers; assay: Antitumor activity; assay type: in vivo, human; details: for median PFS: advanced cancers
[6] = tested on: patients with grade 4 glioma; assay: Antitumor activity; assay type: in vivo, human
Summary of the method: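 Patients with grade 4 glioma (IDH1/2-mutant or IDH wild-type) got oral test compound twice daily in 28-day cycles: dose escalation on 2w/2w or 3w/1w, expansion at 50 mg 2w/2w. RANO response by CT or MRI at baseline and days 22–28 of every other cycle until confirmed progression or withdrawal. CR/PR confirmed and reported as frequency. PFS and OS by Kaplan–Meier.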

[7] = tested on: patients with pancreatic cancer; details: patients with treatment-naïve advanced pancreatic cancer; cited from earlier work
[8] = Any grade, Japanese cohort (N = 9)
[9] = Any grade, grade 4 glioma expansion, RP2D 2w/2w (N = 40)
[10] = Any grade, schedule A 2w/2w escalation (N = 30)
[11] = Any grade, schedule B 3w/1w escalation (N = 32)
[12] = Grade ≥3, Japanese cohort (N = 9)
[13] = Grade ≥3, grade 4 glioma expansion, RP2D 2w/2w (N = 40)
[14] = Grade ≥3, schedule A 2w/2w escalation (N = 30)
[15] = Grade ≥3, schedule B 3w/1w escalation (N = 32)
[16] = of a total of 139 patients, LY3200882-based therapies
[17] = schedule A 2w/2w escalation (N = 30)
[18] = schedule B 3w/1w escalation (N = 32)
[19] = grade 4 glioma expansion, RP2D 2w/2w (N = 40)
[20] = single patient, IDH WT grade 4 glioma, monotherapy 50 mg twice a day 2w/2w

## CC(C)(O)c1cc(Nc2cc(Oc3cn(C4CC4)nc3C3CCOCC3)ccn2)ccn1 [LY3200882]
[1]; 2w/2w schedule
  NOAEL daily AUC threshold for cardiotoxicity: 3.4 mg X h/L
[1]; 3w/1w schedule
  NOAEL daily AUC threshold for cardiotoxicity: 1.56 mg X h/L
[1]; nonclinical toxicology studies
  NOAEL for cardiotoxicity (AUC): 3.4 mg X hours/L
T-cell proliferation
  Immunomodulatory effects: induction of T-cell proliferation
[2]
  Effect on tumors in 4T1 models: durable tumor regression
[3]; 5- to 50-mg dose range
  PK profile linearity: linear with dose and time
[3]; based on the short t1/2
  Doses after which steady state would be achieved: 2 doses
[3]; oral, patients
  Time at which peak concentration was reached after administration: 2 h
  mean CL/F: 57.3 L/h
  mean V/F: 559 L
[3]; steady state, twice a day, based on the short t1/2
  Accumulation ratio: 1.4 fold
[3]; suggested by PK constant over time
  Effect on its own metabolism: neither an inhibitor nor an inducer of its own metabolism
[4]; 2w/2w and 3w/1w schedules
  Dose-limiting toxicities: not observed
[4]; 2w/2w schedule
  Recommended phase II dose (RP2D): 50 mg twice a day
[4]; 3w/1w schedule
  Recommended phase II dose (RP2D): 35 mg twice a day
[4]; [8]
  ALT increased (study treatment-related AE): 1 (11) n (%)
  Anemia (study treatment-related AE): 1 (11) n (%)
  Fatigue (study treatment-related AE): 0 (0) n (%)
  Nausea (study treatment-related AE): 1 (11) n (%)
  Subjects with ≥1 TEAE related to study treatment: 3 (33) n (%)
[4]; [9]
  ALT increased (study treatment-related AE): 0 (0) n (%)
  Anemia (study treatment-related AE): 0 (0) n (%)
  Fatigue (study treatment-related AE): 4 (10) n (%)
  Nausea (study treatment-related AE): 0 (0) n (%)
  Subjects with ≥1 TEAE related to study treatment: 10 (25) n (%)
[4]; [10]
  ALT increased (study treatment-related AE): 0 (0) n (%)
  Anemia (study treatment-related AE): 1 (3) n (%)
  Fatigue (study treatment-related AE): 0 (0) n (%)
  Nausea (study treatment-related AE): 1 (3) n (%)
  Subjects with ≥1 TEAE related to study treatment: 10 (33) n (%)
[4]; [11]
  ALT increased (study treatment-related AE): 2 (6) n (%)
  Anemia (study treatment-related AE): 1 (3) n (%)
  Fatigue (study treatment-related AE): 1 (3) n (%)
  Nausea (study treatment-related AE): 1 (3) n (%)
  Subjects with ≥1 TEAE related to study treatment: 10 (31) n (%)
[4]; [12]
  ALT increased (study treatment-related AE): 0 (0) n (%)
  Anemia (study treatment-related AE): 0 (0) n (%)
  Fatigue (study treatment-related AE): 0 (0) n (%)
  Nausea (study treatment-related AE): 0 (0) n (%)
  Subjects with ≥1 TEAE related to study treatment: 0 (0) n (%)
[4]; [13]
  ALT increased (study treatment-related AE): 0 (0) n (%)
  Anemia (study treatment-related AE): 0 (0) n (%)
  Fatigue (study treatment-related AE): 0 (0) n (%)
  Nausea (study treatment-related AE): 0 (0) n (%)
  Subjects with ≥1 TEAE related to study treatment: 0 (0) n (%)
[4]; [14]
  ALT increased (study treatment-related AE): 0 (0) n (%)
  Anemia (study treatment-related AE): 0 (0) n (%)
  Fatigue (study treatment-related AE): 0 (0) n (%)
  Nausea (study treatment-related AE): 0 (0) n (%)
  Subjects with ≥1 TEAE related to study treatment: 0 (0) n (%)
[4]; [15]
  ALT increased (study treatment-related AE): 0 (0) n (%)
  Anemia (study treatment-related AE): 0 (0) n (%)
  Fatigue (study treatment-related AE): 0 (0) n (%)
  Nausea (study treatment-related AE): 0 (0) n (%)
  Subjects with ≥1 TEAE related to study treatment: 0 (0) n (%)
[4]; LY3200882 as monotherapy
  Cardiovascular AEs: no cardiovascular AEs were observed
[4]; overall
  Deaths related to study treatment: none
[4]; overall, 3 patients, only in combination expansion arms
  Patients with SAEs related to study drug: 2.2%
[4]; overall, 24 patients
  Patients with at least 1 serious AE (SAE): 17.3%
[4]; overall, 63 deaths
  Deaths reported in the study: 45.3%
[4]; overall, all arms, 55 patients
  Patients with TEAEs that were study-treatment (LY3200882) related: 39.6%
[4]; overall, all arms, 130 of 139 treated patients
  Patients who experienced ≥1 TEAE: 93.5%
[5]; 35 mg twice a day 3w/1w (8 patients), 95% CI 2.6–NE
  median OS: 4.0 months
[5]; 50 mg twice a day 2w/2w (17 patients), 95% CI 1.2–11.4
  median OS: 6.1 months
[5]; Japanese cohort (N = 9)
  Best overall response: CR: 0 (0) n (%)
  Best overall response: Nonevaluable: 1 (11) n (%)
  Best overall response: PR: 0 (0) n (%)
  Best overall response: Progressive disease: 8 (89) n (%)
  Best overall response: SD: 0 (0) n (%)
  DCR (CR/PR/SD): 0 (0) n (%)
  ORR (CR/PR): 0 (0) n (%)
[5]; 35 mg twice a day 3w/1w (n = 8), 95% CI 0.8–2.6
  median PFS: 1.7 months
[5]; 50 mg twice a day 2w/2w (n = 17), 95% CI 0.9–2.0
  median PFS: 1.8 months
[5]; [16]
  Patients who achieved radiologic CR/PR: 11 patients
  Patients who had SD: 28 patients
[5]; overall study population
  DCR: 28.1%
[5]; [17]
  Best overall response: CR: 0 (0) n (%)
  Best overall response: Nonevaluable: 8 (27) n (%)
  Best overall response: PR: 1 (3) n (%)
  Best overall response: Progressive disease: 15 (50) n (%)
  Best overall response: SD: 6 (20) n (%)
  DCR (CR/PR/SD): 7 (23) n (%)
  ORR (CR/PR): 1 (3) n (%)
[5]; [18]
  Best overall response: CR: 0 (0) n (%)
  Best overall response: Nonevaluable: 4 (13) n (%)
  Best overall response: PR: 1 (3) n (%)
  Best overall response: Progressive disease: 20 (63) n (%)
  Best overall response: SD: 7 (22) n (%)
  DCR (CR/PR/SD): 8 (25) n (%)
  ORR (CR/PR): 1 (3) n (%)
[6]; dose escalation, 1 patient IDH 1–mutant grade 4 glioma, 3w/1w schedule
  Duration of response (RANO PR): 3.9 months
[6]; dose escalation, 1 patient IDH WT grade 4 glioma, 2w/2w schedule
  Duration of response (RANO PR): 19 months
[6]; dose-expansion arm, 1 patient IDH WT grade 4 glioma, 50 mg twice a day 2w/2w
  Duration of response (RANO PR): 5.6 months
[6]; dose-expansion arm, 15 patients with recurrent IDH mutant grade 4 glioma, 95% CI 7.3–NE
  median OS: 10.6 months
[6]; dose-expansion arm, 25 patients with IDH WT grade 4 glioma, 95% CI 4.6–9.7
  median OS: 8.2 months
[6]; dose-expansion arm, IDH mutant, 95% CI 1.3–1.8
  median PFS: 1.7 months
[6]; [19]
  Best overall response: CR: 0 (0) n (%)
  Best overall response: Nonevaluable: 7 (18) n (%)
  Best overall response: PR: 1 (3) n (%)
  Best overall response: Progressive disease: 26 (65) n (%)
  Best overall response: SD: 6 (15) n (%)
  DCR (CR/PR/SD): 7 (18) n (%)
  ORR (CR/PR): 1 (3) n (%)
[6]; [20]
  Time remained on trial: 30.4 months
  Tumor reduction by RANO assessment: 94%

## FOLFIRINOX
[7]
  ORR: 31.6%

Source: article PMC9414273 (Clinical Cancer Research, 2021)
